Test system: U2OS
Assay: Multiplex assay against U2OS
Format: toxicity, cell-based
Conditions: human
How it was run: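 Imaging took place on a CQ1 microscope at 37°C and 5% CO2 once compound had been added to live cells stained at seeding with Hoechst33342, BioTracker Green Microtubule Cytoskeleton Dye, MitoTracker Red and Annexin V Alexa Fluor 680. CellPathfinder machine-learning gating classed cells as Hoechst high-intensity objects or normal cells, classed normal cells as having healthy, pyknosed or fragmented nuclei, and classed pyknosed cells as mitotic or apoptotic. Tubulin, mitochondrial-mass and membrane-permeability phenotypes are per cents of the healthy-nucleus cells.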

[1] = 12 h, 1 µM, compound concentration 1 uM, replicate 1
[2] = 12 h, 1 µM, compound concentration 1 uM, replicate 2
[3] = 12 h, 10 µM, compound concentration 10 uM, replicate 1
[4] = 12 h, 10 µM, compound concentration 10 uM, replicate 2
[5] = 24 h, 1 µM, compound concentration 1 uM, replicate 1
[6] = 24 h, 1 µM, compound concentration 1 uM, replicate 2
[7] = 24 h, 10 µM, compound concentration 10 uM, replicate 1
[8] = 24 h, 10 µM, compound concentration 10 uM, replicate 2
[9] = 48 h, 1 µM, compound concentration 1 uM, replicate 1
[10] = 48 h, 1 µM, compound concentration 1 uM, replicate 2
[11] = 48 h, 10 µM, compound concentration 10 uM, replicate 1
[12] = 48 h, 10 µM, compound concentration 10 uM, replicate 2

## COc1c(C)cc(NC(=O)c2nn(Cc3ccc(F)cc3)c3c2CN(C(=O)c2ccc[nH]2)C[C@]3(C)C(N)=O)cc1C
[1]
  Population Apoptotic (%): 65%
  Population Fragmented Nuclei (%): 22%
  Population Healthy Nuclei (%): 65%
  Population Hoechst High Intensity Objects (%): 2%
  Population Membrane Permeable-Phenotype (%): 8%
  Population Mitochondria Different-Phenotype (%): 3%
  Population Mitotic Cells (%): 34%
  Population Normal (%): 97%
  Population Pyknosed Nuclei (%): 12%
  Population Tubulin-Different-Phenotype (%): 5%
  Total Cell Count: 247
[2]
  Population Apoptotic (%): 83%
  Population Fragmented Nuclei (%): 21%
  Population Healthy Nuclei (%): 72%
  Population Mitochondria Different-Phenotype (%): 12%
  Population Mitotic Cells (%): 16%
  Population Pyknosed Nuclei (%): 6%
  Population Tubulin-Different-Phenotype (%): 9%
  Total Cell Count: 102
[3]
  Population Apoptotic (%): 33%
  Population Fragmented Nuclei (%): 26%
  Population Healthy Nuclei (%): 43%
  Population Hoechst High Intensity Objects (%): 9%
  Population Membrane Permeable-Phenotype (%): 77%
  Population Mitochondria Different-Phenotype (%): 90%
  Population Mitotic Cells (%): 66%
  Population Normal (%): 90%
  Population Pyknosed Nuclei (%): 29%
  Population Tubulin-Different-Phenotype (%): 95%
  Total Cell Count: 223
[4]
  Population Apoptotic (%): 60%
  Population Fragmented Nuclei (%): 11%
  Population Healthy Nuclei (%): 66%
  Population Hoechst High Intensity Objects (%): 8%
  Population Membrane Permeable-Phenotype (%): 54%
  Population Mitochondria Different-Phenotype (%): 97%
  Population Mitotic Cells (%): 39%
  Population Normal (%): 91%
  Population Pyknosed Nuclei (%): 21%
  Population Tubulin-Different-Phenotype (%): 100%
  Total Cell Count: 119
[5]
  Population Apoptotic (%): 67%
  Population Fragmented Nuclei (%): 16%
  Population Healthy Nuclei (%): 71%
  Population Hoechst High Intensity Objects (%): 5%
  Population Membrane Permeable-Phenotype (%): 8%
  Population Mitochondria Different-Phenotype (%): 6%
  Population Mitotic Cells (%): 32%
  Population Normal (%): 94%
  Population Pyknosed Nuclei (%): 12%
  Population Tubulin-Different-Phenotype (%): 7%
  Total Cell Count: 265
[6]
  Population Apoptotic (%): 61%
  Population Fragmented Nuclei (%): 17%
  Population Healthy Nuclei (%): 70%
  Population Hoechst High Intensity Objects (%): 0%
  Population Membrane Permeable-Phenotype (%): 7%
  Population Mitochondria Different-Phenotype (%): 2%
  Population Mitotic Cells (%): 38%
  Population Normal (%): 99%
  Population Pyknosed Nuclei (%): 11%
  Population Tubulin-Different-Phenotype (%): 6%
  Total Cell Count: 111
[7]
  Population Apoptotic (%): 66%
  Population Fragmented Nuclei (%): 26%
  Population Healthy Nuclei (%): 41%
  Population Hoechst High Intensity Objects (%): 12%
  Population Membrane Permeable-Phenotype (%): 46%
  Population Mitochondria Different-Phenotype (%): 92%
  Population Mitotic Cells (%): 33%
  Population Normal (%): 87%
  Population Pyknosed Nuclei (%): 31%
  Population Tubulin-Different-Phenotype (%): 94%
  Total Cell Count: 216
[8]
  Population Apoptotic (%): 65%
  Population Fragmented Nuclei (%): 13%
  Population Healthy Nuclei (%): 53%
  Population Hoechst High Intensity Objects (%): 7%
  Population Membrane Permeable-Phenotype (%): 49%
  Population Mitochondria Different-Phenotype (%): 91%
  Population Mitotic Cells (%): 34%
  Population Normal (%): 92%
  Population Pyknosed Nuclei (%): 33%
  Population Tubulin-Different-Phenotype (%): 91%
  Total Cell Count: 123
[9]
  Population Apoptotic (%): 79%
  Population Fragmented Nuclei (%): 18%
  Population Healthy Nuclei (%): 68%
  Population Hoechst High Intensity Objects (%): 2%
  Population Membrane Permeable-Phenotype (%): 4%
  Population Mitochondria Different-Phenotype (%): 3%
  Population Mitotic Cells (%): 20%
  Population Normal (%): 97%
  Population Pyknosed Nuclei (%): 13%
  Population Tubulin-Different-Phenotype (%): 2%
  Total Cell Count: 365
[10]
  Population Apoptotic (%): 84%
  Population Fragmented Nuclei (%): 15%
  Population Healthy Nuclei (%): 70%
  Population Hoechst High Intensity Objects (%): 5%
  Population Membrane Permeable-Phenotype (%): 9%
  Population Mitochondria Different-Phenotype (%): 4%
  Population Mitotic Cells (%): 15%
  Population Normal (%): 94%
  Population Tubulin-Different-Phenotype (%): 5%
  Total Cell Count: 152
[11]
  Population Apoptotic (%): 84%
  Population Fragmented Nuclei (%): 31%
  Population Healthy Nuclei (%): 24%
  Population Hoechst High Intensity Objects (%): 17%
  Population Membrane Permeable-Phenotype (%): 69%
  Population Mitochondria Different-Phenotype (%): 85%
  Population Mitotic Cells (%): 15%
  Population Normal (%): 82%
  Population Pyknosed Nuclei (%): 44%
  Population Tubulin-Different-Phenotype (%): 90%
  Total Cell Count: 212
[12]
  Population Apoptotic (%): 87%
  Population Fragmented Nuclei (%): 22%
  Population Healthy Nuclei (%): 47%
  Population Hoechst High Intensity Objects (%): 9%
  Population Membrane Permeable-Phenotype (%): 50%
  Population Mitochondria Different-Phenotype (%): 81%
  Population Mitotic Cells (%): 12%
  Population Normal (%): 90%
  Population Pyknosed Nuclei (%): 29%
  Population Tubulin-Different-Phenotype (%): 80%
  Total Cell Count: 150
